Data on 28 molecules can be found in ChEMBL document CHEMBL2216753, “Novel 1,4-benzoxazine and 1,4-benzodioxine inhibitors of angiogenesis” (Eur J Med Chem, 2012).

The source made the active and inactive calls. The rule behind the calls is not given here.

The species entered for one data set is Gallus gallus. In words: Antiangiogenic activity in chicken embryo chorioallantoic membrane model at 250 nmol/disc after 3 days. The class given is functional, tissue-based.
Data set [1] can be described thus: Antiproliferative activity against bovine BAEC cells after 4 days by coulter counter method. The data set is classed as functional, cell-based. The following applies: Bos taurus, 96 h.
In data set [2] the test system is HeLa. The data set is described as follows: Antiproliferative activity against human HeLa cells after 4 days by coulter counter method. The class given is functional, cell-based. The following applies: 96 h.
The nature of data set [3]: Cytotoxicity against bovine BAEC cells at 100 uM after 3 days by coulter counter method. The data set is classed as cell-based, Bos taurus. The following applies: cattle, 72 h. Put shortly:
(§1)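 Cells seeded at 10,000 cells per cm2; after 16 h, fresh medium with test compound added. Cells trypsinized and counted with a Coulter counter on day 4 (BAEC, HeLa, MCF-7) or day 7 (HMEC-1). Cytotoxicity (cell death) was judged after 3 days in culture. HMEC-1 grown in EGM-2 with supplements and growth factors.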

For data set [4], the system named is MCF7. The data set is described as follows: Antiproliferative activity against human MCF7 cells after 4 days by coulter counter method. The data set is classed as functional, cell-based. The following applies: MCF7, 96 h.
Data set [5] can be described thus: Antiproliferative activity against human HMEC1 cells after 7 days by coulter counter method. The data set is classed as functional, cell-based. The following applies: HMEC-1, 168 h.
The test system of data set [6] is HeLa. In words: Cytotoxicity against human HeLa cells at 100 uM after 3 days by coulter counter method. The class given is cell-based. To be noted: 72 h. Summed up:
as §1

A short description of data set [7]: Cytotoxicity against human HMEC1 cells at 100 uM after 3 days by coulter counter method. The data set is classed as cell-based. The following applies: hmec-1, 72 h. Put shortly: as §1
The test system of data set [8] is MCF7. In words: Cytotoxicity against human MCF7 cells at 100 uM after 3 days by coulter counter method. The data set is classed as cell-based. The following applies: mcf7, 72 h. Summed up: as §1
The next data set relates to HMEC-1. The data set is described as follows: Antiangiogenic activity in human HMEC1 cells assessed as inhibition of tube formation after 4 to 6 hrs by matrigel assay. The class given is functional, cell-based. Summed up:
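HMEC-1 (60,000 cells) seeded on matrigel (10 mg/mL) after 30 min gelling at 37 °C, in DMEM containing test compound; after 4–6 h cells photographed and tubes scored 0 (none) to 3 (maximal, like untreated control). Mean ± SD of 2–4 independent experiments; Student t test, p < 0.05 significant.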

Data set [9] deals with HeLa. The data set is described as follows: Cytotoxicity against human HeLa cells at 30 uM after 3 days by coulter counter method. The data set is classed as cell-based. To be noted: 72 h. Summed up: as §1
Data set [10] deals with MAEC. In words: Antimigratory activity against mouse MAEC cell migration after 5 hrs by wound closure assay. The class given is functional, cell-based. Put shortly:
(§2)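 Confluent MAEC monolayers wounded with a 1.0-mm wide micropipette tip, then incubated in fresh medium with test compound. Wounds photographed after 5 h and width calculated from digital images. Mean ± SD of 2–4 independent experiments; Student t test, p < 0.05 significant.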

Data set [11] can be described thus: Cytotoxicity against bovine BAEC cells at 30 uM after 3 days by coulter counter method. The class given is cell-based, Bos taurus. To be noted: cattle, 72 h. Put shortly: as §1
Data set [12] can be described thus: Antimigratory activity against mouse MAEC cell migration at 10 uM after 5 hrs by wound closure assay. The data set is classed as functional. Put shortly:
as §2

The test system of data set [13] is MAEC. The data set is described as follows: Antimigratory activity against mouse MAEC cell migration at 30 uM after 5 hrs by wound closure assay. The class given is functional. Summed up: as §2
Data set [14] can be described thus: Cytotoxicity against human HMEC1 cells at 30 uM after 3 days by coulter counter method. To be noted: hmec-1, 72 h. The data set is classed as cell-based. Put shortly: as §1
For data set [15], the system named is MCF7. The data set is described as follows: Cytotoxicity against human MCF7 cells at 30 uM after 3 days by coulter counter method. The following applies: mcf7, 72 h. The data set is classed as cell-based. Put shortly:
as §1

For the molecule `CN1CC(C)(COc2ccc(C(=N)N)cc2)Oc2cc(N(CC(=O)O)Cc3ccc(F)c(F)c3)ccc21` (stereo not drawn), the inhibition (usually how much of the control response was suppressed) in the data set filed under Gallus gallus was “inactive”.
As to `CN1CC(C)(CO)Oc2cc(N(Cc3cc(F)cc(F)c3)C(=O)C(=O)O)ccc21` (stereo not drawn), the half-maximal inhibitory concentration (IC50) (in data set [1]; with HeLa [2]) was > 100 µM throughout.
`CN1CC(C)(COc2ccc(C(=N)N)cc2)Oc2ccc(N(CC(=O)O)Cc3ccc(F)cc3)cc21` (stereo not drawn): the inhibition result in the data set listed under Gallus gallus is “inactive”.
Consider `CCOC(=O)CN(Cc1ccc(F)cc1)c1ccc2c(c1)OC(C)(COc1ccc(C#N)cc1)CN2C` (stereo not drawn), for which the Activity entry (in data set [3]; in the data set with HeLa [6]; in data set [7]; with MCF7 [8]) was “Toxic” throughout. The IC50 (commonly the point on the concentration scale where inhibition reaches its midpoint) was > 100 µM in the data set on MCF7 [4], > 100 µM in data set [5], 50 µM in data set [1] and > 100 µM in the data set with HeLa [2].
Regarding `CN1CC(C)(COc2ccc(C(=N)N)cc2)Oc2ccc(N(CC(=O)O)Cc3cccc(F)c3)cc21` (stereo not drawn), the inhibition entry in the data set filed under Gallus gallus was “inactive”.
The same measure, in the same setting: the same measure for `CN1CC(C)(COc2ccc(C(=N)N)cc2)Oc2ccc(N(Cc3ccc(F)cc3)C(=O)C(=O)O)cc21` (stereo not drawn): “inactive”; for `CN1CC(C)(COc2ccc(C(=N)N)cc2)Oc2ccc(N(CC(=O)O)Cc3cc(F)cc(F)c3)cc21` (stereo not drawn): “inactive”.
Regarding `CCOC(=O)C(=O)N(Cc1cc(F)cc(F)c1)c1ccc2c(c1)N(C)CC(C)(COc1ccc(C(=N)N)cc1)O2` (stereo not drawn), the inhibition entry in the data set filed under Gallus gallus and in the data set on MAEC [13] was “Active” each time. Also, the Activity entry in data set [3] was “Toxic”; in the data set on HeLa [9], “Non-toxic”; with HeLa [6], “Toxic”; in data set [11] it was “Non-toxic”; in data set [7], “Toxic”; in the data set on MCF7 [8] it was “Toxic”. The Activity result (in data set [14]; in the data set on MCF7 [15]) was “Non-toxic” throughout. The IC50 amounted to 5.2 µM in the data set on MCF7 [4], 7.8 µM in [5], 11 µM in data set [1] and 6.9 µM with HeLa [2]. Moreover, the inhibition result with HMEC-1 and in the data set with MAEC [10] was “Dose-dependent effect” in each case. Also, in data set [12], at 10 µM the inhibition was 50%.
In the case of `N=C(N)c1ccc(OCC2COc3cc(N(Cc4ccccc4)C(=O)C(=O)O)ccc3O2)cc1` (stereo not drawn), the inhibition entry in the data set filed under Gallus gallus was “inactive”. The 50% inhibitory concentration (IC50) (in data set [1]; in the data set with HeLa [2]) was > 100 µM each time.
As for `CN1CC(C)(COc2ccc(C(=N)N)cc2)Oc2ccc(N(Cc3ccc(F)c(F)c3)C(=O)C(=O)O)cc21` (stereo not drawn), the inhibition result in the data set filed under Gallus gallus was “inactive”.
As for `CCOC(=O)C(=O)N(Cc1cccc(F)c1)c1ccc2c(c1)N(C)CC(C)(COc1ccc(C(=N)N)cc1)O2` (stereo not drawn), the inhibition result in the data set listed under Gallus gallus and in the data set with MAEC [13] was “Active” throughout. The inhibition entry in the data set with HMEC-1 and with MAEC [10] was “Dose-dependent effect” throughout.
As for `CCOC(=O)C(=O)N(Cc1cccc(F)c1)c1ccc2c(c1)OC(C)(COc1ccc(C(=N)N)cc1)CN2C` (stereo not drawn), the inhibition entry in the data set filed under Gallus gallus and with MAEC [13] was “Active” in each case. In addition, the Activity result in [3] was “Toxic”; with HeLa [9], “Non-toxic”; in the data set with HeLa [6] it was “Toxic”; in data set [11], “Non-toxic”; in data set [7] it was “Toxic”; in the data set with MCF7 [8] it was “Toxic”. For the same molecule, the Activity entry (in data set [14]; with MCF7 [15]) was “Non-toxic” each time. In addition, the IC50 was 3.8 µM in the data set on MCF7 [4], 7.9 µM in [5], 6.5 µM in data set [1] and 7.7 µM in the data set on HeLa [2]. Also, the inhibition entry with HMEC-1 and in the data set with MAEC [10] was “Dose-dependent effect” each time. Also, in data set [12], 10 µM produced 50% inhibition.
Regarding `Cc1cc(C)c(/C=C2\C(=O)Nc3ccccc32)[nH]1`, the inhibition entry in the data set on MAEC [10] is “Dose-dependent effect”.
With `CN1CC(C)(COc2ccc(C(=N)N)cc2)Oc2cc(N(Cc3cc(F)cc(F)c3)C(=O)C(=O)O)ccc21` (stereo not drawn), the inhibition result in the data set filed under Gallus gallus is “inactive”.
On to `N=C(N)c1ccc(OCC2COc3ccc(N(Cc4ccccc4)C(=O)C(=O)O)cc3O2)cc1` (stereo not drawn), for which the inhibition result in the data set listed under Gallus gallus is “inactive”. Besides, the half-inhibitory concentration (IC50) (in data set [1]; with HeLa [2]) was > 100 µM in each case.
In the case of `CN1CC(C)(COc2ccc(C(=N)N)cc2)Oc2ccc(N(CC(=O)O)Cc3ccc(F)c(F)c3)cc21` (stereo not drawn), the inhibition result in the data set filed under Gallus gallus was “inactive”.
On the same count and under the same terms, in the case of `CN1CC(C)(COc2ccc(C(=N)N)cc2)Oc2cc(N(CC(=O)O)Cc3cc(F)cc(F)c3)ccc21` (stereo not drawn) it was “inactive”.
For `CCOC(=O)CN(Cc1cccc(F)c1)c1ccc2c(c1)N(C)CC(C)(COc1ccc(C#N)cc1)O2` (stereo not drawn), the Activity result (in data set [3]; in the data set with HeLa [6]; in data set [7]; with MCF7 [8]) was “Toxic” throughout. Also, the 50% inhibitory concentration (IC50) (in the data set with MCF7 [4]; in [5]; in [1]; with HeLa [2]) was > 100 µM in each case. For the same molecule, the inhibition entry with MAEC [10] was “Dose-dependent effect”.
Take `CN1CC(C)(COc2ccc(C(=N)N)cc2)Oc2ccc(N(Cc3cc(F)cc(F)c3)C(=O)C(=O)O)cc21` (stereo not drawn): in the data set listed under Gallus gallus, the inhibition entry is “inactive”.
Consider `CCOC(=O)CN(Cc1cc(F)cc(F)c1)c1ccc2c(c1)OC(C)(COc1ccc(C#N)cc1)CN2C` (stereo not drawn), for which the Activity result (in [3]; with HeLa [6]; in data set [7]; with MCF7 [8]) was “Toxic” each time. Further, the half-maximal inhibitory concentration (IC50) was 54 µM with MCF7 [4], 49 µM in data set [5], 25 µM in data set [1] and > 100 µM in the data set with HeLa [2].
As to `CN1CC(C)(COc2ccc(C(=N)N)cc2)Oc2cc(N(Cc3ccc(F)c(F)c3)C(=O)C(=O)O)ccc21` (stereo not drawn), in the data set filed under Gallus gallus, the inhibition result is “inactive”.
Take `CN1CC(C)(COc2ccc(C(=N)N)cc2)Oc2cc(N(CC(=O)O)Cc3cccc(F)c3)ccc21` (stereo not drawn): in the data set filed under Gallus gallus, the inhibition entry is “inactive”.
Regarding `CN1CC(C)(COc2ccc(C(=N)N)cc2)Oc2cc(N(Cc3cccc(F)c3)C(=O)C(=O)O)ccc21` (stereo not drawn), the inhibition result in the data set filed under Gallus gallus was “inactive”.
`CCOC(=O)CN(Cc1cc(F)cc(F)c1)c1ccc2c(c1)N(C)CC(C)(COc1ccc(C#N)cc1)O2` (stereo not drawn): the Activity entry (in data set [3]; in the data set on HeLa [6]; in data set [7]; with MCF7 [8]) was “Toxic” each time. For the same molecule, the IC50 (in the data set with MCF7 [4]; in data set [5]; in data set [1]; with HeLa [2]) was > 100 µM in each case.
Regarding `CN1CC(C)(COc2ccc(C(=N)N)cc2)Oc2ccc(N(Cc3cccc(F)c3)C(=O)C(=O)O)cc21` (stereo not drawn), the inhibition entry in the data set filed under Gallus gallus was “inactive”.
On the same count and under the same terms, the same measure for `CN1CC(C)(COc2ccc(C(=N)N)cc2)Oc2cc(N(Cc3ccc(F)cc3)C(=O)C(=O)O)ccc21` (stereo not drawn): “inactive”.
For the molecule `CN1CC(C)(CO)Oc2cc(N(Cc3ccccc3)C(=O)C(=O)O)ccc21` (stereo not drawn), the concentration for half-maximal inhibition (IC50) (in data set [1]; with HeLa [2]) was > 100 µM each time.
With `CN1CC(C)(COc2ccc(C(=N)N)cc2)Oc2cc(N(CC(=O)O)Cc3ccc(F)cc3)ccc21` (stereo not drawn), the inhibition result in the data set listed under Gallus gallus is “inactive”.
